# High-throughput results from PubChem BioAssay.
# E-sel inducer – induces E-selectin expression in human endothelial cells. P16581. HUVEC E-selectin immunofluorescence imaging; normalized: neutral wells 0, TNF-alpha wells 100. activation, % at 7.58 µM. hit rate 0.37% among 260,000;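 active = mean E-selectin-positive cell signal at least 10% of the positive control, reached in at least 60% of replicates, without over 20% cell loss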
#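 Assay system: HUVEC primary endothelial cells. Input: 3,000 HUVEC seeded per well. Doses: one compound dose added by pin transfer. Read-out basis: % PE-positive cells. Benchmarks: TNF-alpha high, DMSO low. Detection: immunofluorescence imaging. Buffer or medium: EGM-2, gelatin.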
# AF4-AF9 inh – blocks AF4 peptide binding to human AF9; AlphaScreen, biotin-AF4 peptide binding to FLAG-AF9; inhibition, % at 10 µM; hit rate 0.47% among 350,000; P42568;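 active = every replicate reaching a set inhibition limit, whatever the replicate mean, cut at about 25% in these data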
# SIRT5 block – inhibitors of human sirtuin-5 desuccinylase; Q9NXA8; Purified SirT5, succinyl-peptide AMC, trypsin-coupled fluorescence; inhibition, % at 15 µM; hit rate 1.1% among 330,000; in the data active = inhibition above about 15%
# ERAP1 HTS inh – blocks human ERAP1 aminopeptidase activity; Q9NZ08; recombinant ERAP1, Leu-AMC fluorescence, 60 min; inhibition, % at 10.7 µM; hit rate 0.15% among 340,000; AID 652197;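 active = mean replicate inhibition of at least 30%, or all replicates individually reaching that 30% level; inactive = mean below 30% and not every replicate reaching it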
# Target sequence (Q9NZ08 whole entry, looked up): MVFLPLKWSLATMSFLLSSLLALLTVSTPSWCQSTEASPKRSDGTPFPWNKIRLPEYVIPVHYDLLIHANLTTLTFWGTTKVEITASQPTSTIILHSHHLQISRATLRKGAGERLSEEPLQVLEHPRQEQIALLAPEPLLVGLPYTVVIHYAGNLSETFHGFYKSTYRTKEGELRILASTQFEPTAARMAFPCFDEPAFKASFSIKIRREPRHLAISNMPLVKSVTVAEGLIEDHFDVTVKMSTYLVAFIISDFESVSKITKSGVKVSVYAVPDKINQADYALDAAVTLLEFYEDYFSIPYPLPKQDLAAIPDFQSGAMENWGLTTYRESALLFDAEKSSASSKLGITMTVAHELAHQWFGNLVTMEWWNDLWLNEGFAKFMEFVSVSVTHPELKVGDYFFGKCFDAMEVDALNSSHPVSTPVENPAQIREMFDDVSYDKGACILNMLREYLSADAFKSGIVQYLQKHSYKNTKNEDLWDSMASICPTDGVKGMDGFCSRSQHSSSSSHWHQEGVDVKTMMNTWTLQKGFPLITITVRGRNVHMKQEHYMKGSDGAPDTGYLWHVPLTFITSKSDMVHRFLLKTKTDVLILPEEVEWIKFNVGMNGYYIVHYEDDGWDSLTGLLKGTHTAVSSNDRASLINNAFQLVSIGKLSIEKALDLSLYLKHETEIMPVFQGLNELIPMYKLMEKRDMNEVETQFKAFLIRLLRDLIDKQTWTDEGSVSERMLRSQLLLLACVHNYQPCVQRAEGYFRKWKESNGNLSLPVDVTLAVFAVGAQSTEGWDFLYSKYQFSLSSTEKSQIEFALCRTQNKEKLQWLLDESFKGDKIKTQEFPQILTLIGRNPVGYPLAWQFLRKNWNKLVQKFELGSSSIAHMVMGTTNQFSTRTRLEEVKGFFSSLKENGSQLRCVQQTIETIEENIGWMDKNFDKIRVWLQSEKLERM
# rRNA inh HTS – inhibitors of bacterial rRNA selective over humanized ribosomes; E. coli WT GFP vs humanized-ribosome RFP mutants, fluorescence, 24 h; hits give low values; DMSO median 0, no signal -100; GFP signal change (wild-type ribosome), % (test concentration not listed); hit rate 1.6% among 350,000;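 active = significant combined selectivity score with lowered wild-type GFP, culture density cut under 30%, mutant RFP and density less affected; inactive = any of these conditions unmet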
# S100A4 inh HTS – S100A4-myosin IIA interaction inhibition. P26447. hit rate 0.14% among 360,000. S100A4/TAMRA-MyoIIA peptide fluorescence polarization. AID 652163. inhibition, % at 10.7 µM;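 active = mean inhibition of at least 70% across replicates, with every replicate also reaching that level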
#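 Material: S100A4 monomer protein / Buffer or medium: 50 mM HEPES pH 7.2, 10 mM CaCl2, 100 mM KCl / Times: 5 min incubation before reading / Benchmarks: neutral control DMSO, positive control TFP / Reagent: labelled myosin peptide probe, 5 nM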
# A number is an active result; n = inactive; x = no result given. The list is not random: actives were taken first. Their share in the collection is about 3.4%.
SMILES,E-sel inducer,AF4-AF9 inh,SIRT5 block,ERAP1 HTS inh,rRNA inh HTS,S100A4 inh HTS
COc1ccc(CC(=O)NCc2ccccc2)cc1,n,n,n,n,n,n
Cc1cc(C(=O)NNC(=O)/C=C/c2ccccc2Cl)c(C)o1,x,n,n,n,n,n
COc1ccc(C(=O)Nc2ccccc2C(=O)O)cc1NC(=O)C(c1ccccc1)c1ccccc1,n,n,n,n,-35.8,n
O=C(C[C@@H]1CC[C@H]2NC[C@H](O)COC[C@@H]2O1)N1CCc2ccccc2C1,n,n,n,n,n,n
CC1(C)CC(=O)C2=C(C1)Nc1ccccc1[S@]2=O,x,n,16,n,n,n
C[C@@H]1CN([C@H](C)CO)C(=O)Cc2cc(NC(=O)CCN3CCOCC3)ccc2O[C@H]1CN(C)Cc1ccc(Cl)c(Cl)c1,n,n,n,n,n,n
CCOc1cc(/C=C/C(=O)OCC(=O)NC2CCS(=O)(=O)C2)ccc1OCc1ccccc1 (centres undefined),x,n,x,n,-28.4,n
CC1(C(=O)NS(=O)(=O)c2ccc(Cl)s2)CCN1C(=O)C1(c2ccccc2)CCCC1 (centres undefined),n,n,n,n,-31.0,n
COc1ccc(NC(=O)N(C)C[C@H]2Oc3ncc(-c4cccnc4)cc3C(=O)N([C@@H](C)CO)C[C@@H]2C)cc1,x,n,n,n,n,n
CO[C@H]1CN(C)C(=O)c2cc(NC(C)=O)ccc2OC[C@H](C)N(C(=O)CN(C)C)C[C@H]1C,n,n,n,n,n,n
C[C@@H]1CCCCO[C@@H](CN(C)C(=O)Nc2ccccc2)[C@H](C)CN([C@@H](C)CO)C(=O)c2cc(NC(=O)c3ccccc3)ccc2O1,x,n,n,n,n,n
O=C(C[C@H]1CC[C@H]2[C@@H](COC[C@H](O)CN2C(=O)Nc2ccccc2)O1)NCc1ccncn1,n,n,n,n,n,n
COc1ccc(S(=O)(=O)N2CCC3(CC2)CN(C(=O)CN(C)C)[C@H](CO)c2c3c3ccc(OC)cc3n2C)cc1,n,33,n,n,n,n
Cc1ccc(-n2cc(CNCCCn3ccnc3C)c(-c3ccc(F)cc3)n2)cc1,n,26.4,n,n,n,n
CCOc1cc(/C=C2\N=C(C)OC2=O)cc(Br)c1OCCc1ccccc1,x,n,n,n,-24,n
CCOc1ccc(CNC(=O)CCCC(=O)n2ncc3cc(C)ccc32)cc1,n,n,15.0,n,n,n
CCCCNC(=S)Nc1ccccc1Cc1ccccc1,n,n,n,n,-43,n
COc1ccccc1NC(=O)C(=O)NNC(=O)COc1ccc2ccccc2c1,x,n,n,n,n,n
CCNC(=O)[C@@H]1[C@@H](CO)[C@@H]2Cn3c(ccc(-c4ccccc4)c3=O)[C@H]1N2C(=O)C1CC1,n,n,n,n,n,n
COc1ccc2[nH]c3c(=O)n4c(nc3c2c1)SCCC4,x,n,n,n,-28.1,n
C=CCN1C=C2C(=O)C(C)(OC(=O)c3ccc(OC)cc3)C(=O)C(c3ccco3)=C2C=C1CCCC (centres undefined),n,n,x,n,n,n
Cc1cc(N2CCN(C(c3ccnc4ccccc34)c3nnnn3-c3c(C)cccc3C)CC2)c2ccccc2n1 (centres undefined),n,n,n,n,-25.6,n
COc1ccc(NC(=O)Nc2ccc3c(c2)C(=O)N([C@H](C)CO)C[C@@H](C)[C@@H](CN(C)Cc2ccc(-c4ccccc4)cc2)O3)cc1,n,n,18.7,n,n,n
COc1ccc(NC(=O)Nc2ccc3c(c2)C(=O)N([C@H](C)CO)C[C@H](C)[C@@H](CN(C)Cc2ccc(-c4ccccc4)cc2)O3)cc1,n,n,n,n,n,n
O=C(COc1cc2oc(=O)c3c(c2cc1Cl)CCC3)NCC1CCC(C(=O)O)CC1 (centres undefined),n,n,n,n,n,n
SMILES,E-sel inducer,AF4-AF9 inh,SIRT5 block,ERAP1 HTS inh,rRNA inh HTS,S100A4 inh HTS
CCCNC(=O)N1CC(=O)N2[C@H](C1)[C@H](c1ccc(-c3cccc(C)c3)cc1)[C@@H]2CO,n,n,n,n,n,n
CC(CC(=O)Nc1ccc2c(c1)c(=O)n(C)n2-c1ccc2ccccc2c1)C(F)(F)F (centres undefined),n,n,21.0,n,n,n
CSc1nc2c(cnn2-c2ccc(C)c(C)c2)c(=O)[nH]1,48,n,n,n,n,n
C=CCn1c(CCSCc2ccc(OC)c(C)c2)n[nH]c1=S,n,n,n,x,-18.6,n
C[N+]1(CC2COC3(CCCCC3)O2)CCCCC1 (centres undefined),n,n,n,54.0,n,n
Clc1ccc(-c2nnnn2-c2ccc(Cl)cc2)cc1,x,n,n,n,n,n
CCOC(=O)c1ccc(NC(=S)N2CCSC2c2c(F)cc(F)cc2F)cc1 (centres undefined),n,n,n,n,-27.6,n
C[C@H](CO)N1C[C@H](C)[C@@H](CN(C)S(=O)(=O)c2cccs2)OCc2ccccc2-c2c(n(C)c3ccccc23)C1=O,n,n,n,n,n,n
CC(C)Cn1nc(C(=O)Nc2cccc(S(=O)(=O)N3CCCC3)c2)c2ccccc2c1=O,n,n,n,n,n,n
CC1=C(C(=O)OC2CCCCC2)C(c2ccccc2Br)NC(=O)N1 (centres undefined),x,n,n,n,n,n
COc1ccc(S(=O)(=O)Nc2ccc3c(c2)C(=O)N([C@@H](C)CO)C[C@@H](C)[C@@H](CN(C)S(=O)(=O)c2ccc(Cl)cc2)OCCCC[C@@H](C)O3)cc1,n,n,15.2,n,n,n
Cc1ccc(/C=C2\C(=O)ON=C2c2ccccc2)o1,x,n,15.1,n,n,n
O=C(/C=C/c1ccc(S(=O)(=O)NCc2ccco2)cc1)NCc1ccccc1Cl,x,n,n,n,-26.8,n
O=C(NN1C(=O)NC2(CCCCC2)C1=O)c1ccc(Cl)c(Cl)c1,n,n,16.9,n,x,n
O=C(Nc1ccc(C(=O)O)cc1)/C(=C\c1ccco1)NC(=O)c1ccc(Br)cc1,n,n,24,n,n,n
O=C(NOCc1ccccc1)c1coc(-c2ccccc2)n1,n,n,n,n,-26.4,n
N#Cc1ccsc1NC(=O)CSc1nncs1,n,n,n,n,n,n
C[C@H]1CN([C@@H](C)CO)C(=O)c2c(c3ccccc3n2C)-c2ccccc2CO[C@H]1CN(C)S(=O)(=O)c1ccccc1,n,n,n,n,n,n
Cc1c(O)ccc2cc(S(=O)(=O)c3ccccc3)c(=O)oc12,n,n,n,132.0,n,n
